Screens from PubChem.
CHO parental Ca: ATP-evoked calcium signal inhibitors, parental CHO, primary screen, counter-screen for OX1R antagonist project, cell-based, fluorescence, Fluo-8 calcium dye. inhibition, % at 5.6 µM. AID 463079, 2010. 0.63% of 330,000 active. parental CHO-K1, ATP-induced calcium, Fluo-8 fluorescence;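 active = inhibition above that plate's mean sample inhibition plus 3 SD, cut at about 26% in these data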;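 note: 0% = ATP-challenged DMSO wells and 100% = DMSO wells without ATP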
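Measured by: calcium-sensitive Fluo-8 fluorescence / Test system: CHO parental line / Controls: ATP-challenged DMSO wells low, unchallenged DMSO wells high / Measure: % inhibition / Compound: single nominal dose of 5.6 µM per compound / Replicates: single well per compound, no replicates / Reagent: ATP as calcium-mobilizing challenge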
OX1R antag-1: antagonists of human orexin 1 receptor (OX1R); Orexin/Hypocretin receptor type 1 (Homo sapiens), O43613; OX1R-expressing cells, FRET antagonist read-out; inhibition, % at 6.6 µM; 1.8% of 330,000 active; in the data active = inhibition mostly above about 38%, no sharp cut-off; inactive = mostly below about 40%;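 note: 0% = agonist challenge alone and 100% = reference antagonist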
Target sequence (O43613 whole entry, looked up): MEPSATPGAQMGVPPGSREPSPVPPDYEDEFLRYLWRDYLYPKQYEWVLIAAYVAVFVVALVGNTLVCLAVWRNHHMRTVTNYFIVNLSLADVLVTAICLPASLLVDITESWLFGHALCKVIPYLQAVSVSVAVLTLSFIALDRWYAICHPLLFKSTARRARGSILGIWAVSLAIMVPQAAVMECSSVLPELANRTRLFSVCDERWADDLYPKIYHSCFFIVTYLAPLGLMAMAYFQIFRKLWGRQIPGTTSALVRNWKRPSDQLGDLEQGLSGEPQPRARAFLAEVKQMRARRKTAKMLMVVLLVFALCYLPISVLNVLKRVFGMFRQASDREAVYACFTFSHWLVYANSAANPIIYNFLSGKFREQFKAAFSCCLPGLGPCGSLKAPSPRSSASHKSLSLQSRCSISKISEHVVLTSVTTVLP
TAAR1 antag: human TAAR1 antagonists, primary screen, Fluo-8 calcium fluorescence, CHO RD-HGA16 cells; Trace amine-associated receptor 1 (Homo sapiens), Q96RJ0; antagonist; inhibition, % at 3 µM; 1.5% of 360,000 active;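 active = inhibition above a per-plate cutoff, the mean inhibition of test compounds on that plate plus 3 SD, cut at about 49% in these data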;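 note: 0% = DMSO plus EC80 beta-PEA response and 100% = DMSO alone without agonist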
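Material: RD-HGA16 CHO cells with stable hTAAR1 and Gα16; Dosing: single nominal final test compound concentration of 3 µM; Schedule: seeding 17-24 h prior, 75-min 37 °C, 30-min RT dye loading; Detection: kinetic Fluo-8 calcium fluorescence measurement; Measure: % inhibition from peak post-agonist over basal fluorescence ratio; Benchmarks: vehicle and agonist controls.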
TAAR1 agonist: human TAAR1 agonists, primary screen, Fluo-8 calcium fluorescence, CHO RD-HGA16 cells | Trace amine-associated receptor 1 (Homo sapiens), Q96RJ0 | vehicle wells 0%, saturating PEA agonist 100% | activation, % at 3 µM | 0.99% of 360,000 active | AID 624467, 2012;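 active = activation above the mean activation of all test compounds in the run plus 3 SD, cut at about 38% in these data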
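Benchmarks: low control DMSO, high control PEA (EC100); System: CHO RD-HGA16 cells carrying human TAAR1 plus Gα16; Detection: Fluo-8 fluorescence, 5 s baseline then 140 s kinetic read; Schedule: 17-24 h plating, Fluo-8 75 min 37 °C, 30 min RT; Read-out basis: % activation from peak over basal fluorescence ratio, DMSO-to-PEA scaled.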
OX1R antag-2: OX1R (HCRTR1) antagonists, primary screen, fluorescence, CHO/OX1R cells, Fluo-8 calcium, orexin A; Orexin/Hypocretin receptor type 1 (Homo sapiens), O43613; inhibition, % at 5 µM; 0.43% of 330,000 active; Fluo-8 calcium fluorescence;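 active = inhibition above its plate's threshold, mean inhibition of all tested compounds on the plate plus 3 SD, cut at about 37% in these data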;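 note: 0% = orexin A challenge wells and 100% = SB-334867-A antagonist wells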
Starred values were filed as active, the others as inactive. Only some compounds are listed: those with a hit (about 3.9% of all), similar ones and a draw of the others.

What do the screens show for `CCc1ccc(NC(=O)C(C)OC(=O)/C=C/c2ccc(O)c(OC)c2)cc1` (centres undefined)?
CHO parental Ca: 5.7; OX1R antag-1: 4.0; TAAR1 antag: 82.4*; TAAR1 agonist: 110.9*; OX1R antag-2: 33.1

What do the screens show for `O=C1NC(=O)C2C3C=CC(C12)C1C(=O)NC(=O)C31` (centres undefined)?
TAAR1 antag: -25.2; TAAR1 agonist: 1.4

How did CC1=CC(=O)C=C(C)C1=NOS(=O)(=O)c1ccccc1 do in these assays?
TAAR1 antag: 52.4*; TAAR1 agonist: 18.9

What do the screens show for `COc1ccc(C2SCCN2C(=S)Nc2ccc(F)cc2)cc1` (centres undefined)?
CHO parental Ca: -1.2; OX1R antag-1: -9.0; TAAR1 antag: 9.7; TAAR1 agonist: 14.2; OX1R antag-2: -7.2

Results for O=C(Cn1cnc2ccccc21)Nc1ccc(SC(F)F)cc1 ?
CHO parental Ca: 46.5*; OX1R antag-1: 30.3; TAAR1 antag: 13.1; TAAR1 agonist: 11.0; OX1R antag-2: 17.6

How did O=C(C(=O)N1CCC(CNS(=O)(=O)c2ccc(F)c(F)c2)CC1)c1cc2ccccc2o1 do in these assays?
TAAR1 antag: -1.4; TAAR1 agonist: 3.0

How did CN(c1cccc(Cl)c1)S(=O)(=O)c1cccc(C(=O)Nc2nc3ccccc3[nH]2)c1 do in these assays?
CHO parental Ca: -7.0; OX1R antag-1: 51.6; TAAR1 antag: 61.0*; TAAR1 agonist: 12.1; OX1R antag-2: 5.0

What do the screens show for `Cc1ccc(-n2nc3c(=O)n(CCCC(=O)NCc4ccccc4C)nc(C)c3c2C)cc1`?
CHO parental Ca: -27.7; OX1R antag-1: 10.7; TAAR1 antag: -30.0; TAAR1 agonist: -2.2; OX1R antag-2: -35.2

Results for Cc1ccc(S(=O)(=O)N2CCN(c3ccnc4cc(Cl)ccc34)CC2)cc1C ?
CHO parental Ca: 37.5*; OX1R antag-1: 54.6; TAAR1 antag: 14.4; TAAR1 agonist: 8.2; OX1R antag-2: 25.5

What do the screens show for `COc1ccc(NC(=O)CN2CCc3ccccc3C2)cc1`?
TAAR1 antag: -2.7; TAAR1 agonist: 4.2

How did O=[N+]([O-])c1cc(F)cc(F)c1Nc1cc(F)cc(F)c1 do in these assays?
TAAR1 antag: -2.0; TAAR1 agonist: 2.6

Results for COc1ccc(-c2cc(-c3nc4ccccn4c3NCc3ccccc3)ccc2OC)cc1 ?
CHO parental Ca: 99.6*; OX1R antag-1: 88.7*; TAAR1 antag: 87.5*; TAAR1 agonist: 19.8; OX1R antag-2: 96.4*

What do the screens show for `CN(Cc1ccccc1)C(=O)c1ccc([N+](=O)[O-])o1`?
CHO parental Ca: -8.2; OX1R antag-1: 53.6*; TAAR1 antag: 6.3; TAAR1 agonist: 0.4; OX1R antag-2: -17.9

Results for O=C(Nc1ccc(Br)cn1)c1ccc(Cl)s1 ?
CHO parental Ca: -31.5; OX1R antag-1: 52.5*; TAAR1 antag: -7.1; TAAR1 agonist: -1.5; OX1R antag-2: -20.6

How did Cc1ccc(-n2nc3c(=O)n(C(C)C(=O)NCCC4=CCCCC4)nc(C)c3c2C)cc1 (centres undefined) do in these assays?
CHO parental Ca: 15.7; OX1R antag-1: 11.1; TAAR1 antag: -3.5; TAAR1 agonist: 37.9*; OX1R antag-2: -4.4

Results for O=C(Nc1cccnc1)c1ccc2c(c1)C(=O)N(CC1CCCO1)C2=O (centres undefined) ?
CHO parental Ca: -5.9; OX1R antag-1: 73.3*; TAAR1 antag: -18.3; TAAR1 agonist: 10.3; OX1R antag-2: -5.1

What do the screens show for `Cc1nc2cc(-c3ccc(Cl)cc3)nn2c(C)c1CCC(=O)NC(C)c1ccc2c(c1)OCCO2` (centres undefined)?
CHO parental Ca: -16.7; OX1R antag-1: 49.4*; TAAR1 antag: 20.3; TAAR1 agonist: 0.2; OX1R antag-2: 7.1

What do the screens show for `Cc1noc(C)c1C(=O)N1CCC1(C)C(=O)NS(=O)(=O)c1cccs1` (centres undefined)?
TAAR1 antag: -5.5; TAAR1 agonist: 4.2
